According to ChEMBL document CHEMBL1145993, “Pyrazole derivatives as partial agonists for the nicotinic acid receptor” (J Med Chem, 2003):

Legend:
[1] = organism: Rattus norvegicus; experiment: Relative intrinsic activity in stimulation of [35S]GTP gamma-S binding to rat spleen was determined; type: functional
Outline: (§1)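 Relative intrinsic activity is maximal stimulation of [35S]GTPγS binding (0.2 nM) as a percentage of the maximum given by nicotinic acid, which is set at 100%. Rat membranes (adipocyte for line 3, spleen for line 4) at 1 to 1.5 µg protein were incubated 90 min at 25 °C with 10 µM GDP and 100 mM NaCl, then filtered. Values are arithmetic mean ± SEM.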

[2] = organism: Rattus norvegicus; experiment: G protein activation was measured by stimulation of [35S]GTP gamma-S binding to rat adipocyte membranes; type: functional
[3] = organism: Rattus norvegicus; experiment: Relative intrinsic activity in stimulation of [35S]GTP gamma-S binding to rat adipocyte was determined; type: functional; outline: as §1
[4] = organism: Rattus norvegicus; experiment: Potency required for stimulation of [35S]GTP gamma-S binding to rat spleen was determined; type: functional, organism-based

Row | Structure (SMILES) | RIA [1] | EC50 [2] | RIA [3] | EC50 [4]
1 | O=C(O)c1n[nH]c2c1CCC2 | 55.9% | 6.44 µM | 51.7% | 6.97 µM
2 | O=C(O)c1cc[nH]n1 | 85.3% | 16 µM | 78.5% | 21.5 µM
3 | CCCc1cc(C(=O)O)n[nH]1 | 69.9% | 6.1 µM | 53.5% | 5.09 µM
4 | CC(C)c1cc(C(=O)O)n[nH]1 | 67.7% | 13.7 µM | 49.2% | 21.8 µM
5 | O=C(O)c1cc(Cc2ccccc2)n[nH]1 | 50.3% | 70.7 µM | 52.4% | 86.9 µM
6 | O=C(O)c1n[nH]c2c1CCCC2 | 47.2% | 85.1 µM |  | 64.6 µM
7 | O=C(O)c1cc(Cc2cccc(Cl)c2)n[nH]1 |  | 46.6 µM | 39.4% | 
8 | CCCCc1cc(C(=O)O)n[nH]1 | 80.7% | 4.12 µM | 75.7% | 2.26 µM
9 | O=C(O)c1cccnc1 [NIACIN] | 100% | 1.7 µM | 100% | 0.74 µM
